# Assay outcomes (PubChem BioAssay)
# MrgX1 ag: agonists of human MrgX1 receptor. Q96LB2. MrgX1-HEK293 cells, Fluo-4 calcium fluorescence, agonist mode; hits give high values. B-score at 10 µM. 310,000 tested, 0.44% active;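 active means calcium response B-score plate-corrected fluorescence ratio at least 3 library SD, with starting fluorescence B-score inside 5 SD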
# Target sequence (Q96LB2 whole entry, looked up): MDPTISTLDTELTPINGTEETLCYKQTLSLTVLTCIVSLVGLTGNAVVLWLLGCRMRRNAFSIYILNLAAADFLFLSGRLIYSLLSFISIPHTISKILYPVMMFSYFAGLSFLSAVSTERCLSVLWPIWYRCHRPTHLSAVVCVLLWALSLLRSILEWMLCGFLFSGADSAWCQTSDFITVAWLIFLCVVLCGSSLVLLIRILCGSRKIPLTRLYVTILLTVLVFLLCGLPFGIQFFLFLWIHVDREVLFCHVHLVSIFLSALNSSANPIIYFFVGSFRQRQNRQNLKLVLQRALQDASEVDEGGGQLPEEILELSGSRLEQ
#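 Test system: Stable human MrgX1 HEK293 cell line | Schedule: Overnight plating before 1 h dye loading | Read-out basis: Baseline-normalised fluorescence change ratio, B-scored | Detection: Kinetic calcium dye fluorescence, Fluo-4 NW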
# MrgX1 PAM: human MrgX1 positive allosteric modulation, primary screen. B-score at 10 µM. AID 588675. MrgX1-HEK293, Fluo-4 calcium flux, FDSS; hits give high values. Q96LB2. 310,000 tested, 0.63% active;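 active means plate-corrected calcium response at least 3 library SD above typical, normal starting fluorescence, not activating the receptor alone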;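 further: compound read alongside a low EC10 to EC30 dose of BAM8-22 agonist; peak minus trough fluorescence over baseline measured at the second addition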
# RGS4 pot: potentiators or activators of RGS4; 310,000 tested, 0.92% active; HEK293 M3R/inducible RGS4, carbachol calcium flux Fluo4; hits give low values; B-score at 10 µM;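 active means B-score of the integrated calcium signal more than 4 SD below the library mean, with starting fluorescence not abnormally high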;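 further: negative B-score means reduced calcium response which marks RGS4 activation or potentiation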
#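 System: HEK293 FlpIn-TREx cells, stable M3R, doxycycline-inducible RGS4. Timing: overnight RGS4 induction, 30 min dye load 37 °C, 20 min compound RT. Also added: carbachol, ECmax concentration. Measured by: Fluo4 fluorescence kinetic imaging of calcium. Evaluation: integrated calcium ratio converted to B score.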
# RGS4 inh: human RGS4 inhibition. P49798. 310,000 tested, 0.45% active. HEK293 M3R/RGS4 inducible, Fluo-4 calcium flux; hits give high values; triggered by carbachol at its EC20. B-score at 10 µM. AID 463165;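 active means B-score, a plate-corrected calcium signal, over three deviations above library mean, with baseline fluorescence within five deviations of library mean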;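 further: RGS4 expression induced by doxycycline in cells with stable M3 receptor; B-score is computed from the integrated fluorescence ratio over baseline after carbachol; higher B-score means a larger calcium signal and so more RGS4 inhibition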
# Target sequence (P49798 whole entry, looked up): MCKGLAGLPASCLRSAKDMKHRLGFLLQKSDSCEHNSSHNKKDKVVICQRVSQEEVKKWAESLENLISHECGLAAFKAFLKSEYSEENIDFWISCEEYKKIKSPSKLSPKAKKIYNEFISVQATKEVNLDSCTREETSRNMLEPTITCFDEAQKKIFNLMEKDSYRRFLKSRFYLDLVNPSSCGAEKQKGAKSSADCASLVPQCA
# MrgX1 antag: human MrgX1 receptor antagonism, primary screen | B-score at 10 µM | 310,000 tested, 1.3% active | MRGX1-HEK293 calcium flux, Fluo-4, BAM8-22 antagonism; hits give low values | Q96LB2;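 active means calcium-response B-score plate-corrected more than 3 library SD below zero, starting fluorescence within 5 deviations, no agonist response on first addition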;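 further: peak minus trough fluorescence over baseline after final BAM8-22 challenge near maximal dose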
# MrgX1 ant reconf: human MrgX1 receptor antagonism, re-confirmation screen | remaining BAM8-22 calcium response % of control (hits give low values), % at 10 µM | shares compounds with MrgX1 antag | MrgX1-HEK293, BAM8-22 calcium flux, Fluo-4; hits give low values | 2,300 tested, 19% active;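 active means remaining agonist calcium response no higher than 100% minus 3 SD of agonist-only control wells, with starting fluorescence near control levels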;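 further: agonist BAM8-22 given at a near maximal EC90 to ECmax level; peak minus minimum fluorescence divided by baseline after agonist addition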
# HEK293 Ca flux: counter-screen for MrgX1 antagonists: effect in parental HEK293 cells. shares compounds with MrgX1 antag. Fluo-4 calcium fluorescence, FDSS. fluorescence ratio F(max-min)/F0 at 10 µM. 4,000 tested, 2% active. AID 624111;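 active means duplicate-averaged calcium fluorescence ratio at least three times the standard deviation of buffer wells, a nonspecific response in parental cells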
# HEK293 Ca counter: MrgX1 allosteric activator counter-screen hit in parental HEK293 cells; shares compounds with MrgX1 antag; parental HEK293 calcium flux, Fluo-4 fluorescence ratio; hits give high values; fluorescence ratio F(max-min)/F0 at 10 µM; 4,000 tested, 0.4% active; AID 624114;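 active means calcium fluorescence ratio, averaged over duplicates, at least 3 SD of the buffer-well ratio, meaning a nonspecific response in receptor-free cells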;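 further: untransfected parental HEK293 lacking MrgX1 used as counterscreen for MrgX1 allosteric activators; fluorescence change taken during the second addition on a kinetic imager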
# HEK293 Ca cntr2: activity in parental HEK293 cells lacking MrgX1 receptor | 4,000 tested, 8.7% active | fluorescence ratio F(max-min)/F0 at 10 µM | shares compounds with MrgX1 antag | Fluo-4 calcium fluorescence (FDSS); hits give high values;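 active means calcium fluorescence ratio at least three times the spread of buffer wells, meaning a non-specific response in parental cells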
# Active calls of the source: *; i = inactive; . = no result shown. The list is not random: actives were taken first. Their share in the collection is about 3.5%.
SMILES,MrgX1 ag,MrgX1 PAM,RGS4 pot,RGS4 inh,MrgX1 antag,MrgX1 ant reconf,HEK293 Ca flux,HEK293 Ca counter,HEK293 Ca cntr2
C=CCN1C(=O)/C(=C/c2ccsc2)SC1=S,i,i,i,i,i,.,.,.,.
CCOC(=O)c1sc(=NC(=O)CCS(=O)(=O)c2ccccc2)n(C)c1C,i,i,i,i,-5.7*,i,i,i,i
COC(=O)c1sc(S(=O)(=O)N2CCCCC2C(=O)O)c(C(=O)OC)c1C (stereo not given),i,i,i,i,-5.4*,i,i,i,i
COC(=O)c1sc(-c2ccc(C(C)(C)C)cc2)cc1NC(=O)c1ccccc1C(=O)O,i,i,i,i,-7.1*,70%*,i,i,100*
COC(=O)/C(=C1/Oc2ccc(C)cc2S1)C(F)(F)F,i,i,i,i,i,.,.,.,.
COc1ccc(CN2C(=NC(=O)C3CCCO3)SC3CS(=O)(=O)CC32)cc1 (stereo not given),i,i,i,i,i,.,.,.,.
Cc1c(C(=O)Nc2ccc3c(c2)OCO3)sc2ncn(CC(=O)N3CC(C)CC(C)C3)c(=O)c12 (stereo not given),i,i,i,i,-6.5*,83%*,i,i,i
O=C(Nc1ccccc1)c1cccc(N2CCCC2=O)c1,i,i,i,i,-6.7*,i,i,i,i
CN(C)CCCN(C(=O)c1cc(-c2cccs2)nc2ccccc12)c1nc2ccc(F)cc2s1,i,i,i,i,i,.,.,.,.
O=C(c1ccccc1)N1CCN(c2ncccn2)CC1,i,i,i,i,i,.,.,.,.
CC(OC(=O)CCN=C1NS(=O)(=O)c2ccccc21)C(=O)N(C)c1ccccc1 (stereo not given),i,i,i,i,-11*,i,i,i,i
Cc1ccc(S(=O)(=O)N(CC(=O)NC2CC2)c2ccc(C)c(Cl)c2)cc1,i,i,i,i,-5*,i,i,i,i
CCc1cccc(CC)c1-n1c(SCC(=O)N2CCc3ccccc3C2)nnc1-c1cccnc1,i,i,i,i,-7.8*,i,i,i,i
CN(C)c1oc(/C=C/c2cccs2)nc1S(=O)(=O)c1ccccc1,i,i,i,i,i,.,.,.,.
O=C(COC(=O)c1ccc(O)cc1)Nc1ccc(OC(F)F)cc1,i,i,i,i,i,.,.,.,.
CCOCC(=O)Nc1ccc(S(=O)(=O)Nc2nccs2)cc1,i,i,i,i,i,.,.,.,.
Cc1ccccc1OCC(=O)Nc1ccc2c(c1)Cc1ccccc1-2,i,i,i,i,i,.,.,.,.
Nc1nnc(SCc2cc3c(cc2Cl)OCO3)s1,i,i,i,i,-6.3*,i,i,i,i
O=C(NCCCN1CCCC1)c1cc2c(Cl)nc3ccccc3c2s1,i,i,i,i,-7.7*,i,i,i,i
Cn1c(N)c(C(=O)CN2CCc3ccccc3C2)c(=O)n(C)c1=O,i,i,i,i,i,.,.,.,.
Cc1ccc2c(c1)N(CC(=O)NCC(C)c1ccccc1)C(=O)c1cccnc1O2 (stereo not given),i,i,i,i,i,.,.,.,.
CCCOc1ccc(CNC(=S)Nc2ccccc2)cc1Cl,i,i,i,i,-6.7*,77%*,i,i,i
CCOc1ccc(-c2nnn(CC(=O)c3cc(OC)ccc3OC)n2)cc1,i,i,i,i,-4.7*,81%*,i,i,i
c1ccc(-c2nnc(C3CC(c4ccncc4)=NO3)o2)cc1 (stereo not given),i,i,i,i,i,.,.,.,.
O=S(=O)(c1ccccc1)N1CCN(Cc2cccc(Cl)c2)CC1,i,i,.,.,-6.9*,i,i,i,i
SMILES,MrgX1 ag,MrgX1 PAM,RGS4 pot,RGS4 inh,MrgX1 antag,MrgX1 ant reconf,HEK293 Ca flux,HEK293 Ca counter,HEK293 Ca cntr2
CC(C)NC(=O)c1sc2nc(-c3cccs3)cc(-c3cccs3)c2c1N,i,i,i,i,-9*,i,i,i,i
CN(C)CCCNc1c2ccccc2nc2ccccc12,i,i,i,i,i,.,.,.,.
O=C(NNc1c(F)c(F)cc(F)c1F)c1cc2ccccc2oc1=O,i,i,i,i,i,.,.,.,.
S=C(Nc1ccc(Cl)cc1)Nc1cccc2cnccc12,i,i,i,i,-5.2*,i,i,i,i
COC1CCN(C(=O)CC2C(=O)NCCN2CC2CCCCC2)CC1 (stereo not given),i,i,i,i,-5.3*,i,i,i,i
Cc1ccc(NS(=O)(=O)c2ccc(C(=O)N3CCN(c4ncccn4)CC3)cc2)cc1,i,i,i,i,-5.4*,i,i,i,i
COc1cccc(CN(C)C(=S)Nc2cccc(C)c2)c1,i,i,i,i,-4.9*,i,i,i,i
CCc1cccc(C)c1NC(=S)NCc1ccc2[nH]c(C)cc2c1,i,i,i,i,-9.1*,i,i,i,i
N#Cc1c(Cl)nsc1NC(=O)c1ccccc1,i,i,i,i,i,.,.,.,.
c1csc(-c2ccc3ccccc3n2)c1,i,i,i,i,i,.,.,.,.
CCN1CNC(=S)N(c2cc(C)ccc2C)C1,i,i,i,i,-5.8*,i,i,i,i
N#Cc1cccc(NC(=S)Nc2ccccc2)c1,i,i,i,i,i,.,.,.,.
COc1ccc(CCCC(=O)NCc2ccccc2)cc1C,i,i,i,i,i,.,.,.,.
CC1CN(C(=O)CCCN2C(=O)c3ccccc3C2=O)CC(C)O1 (stereo not given),i,i,i,i,i,.,.,.,.
Cc1noc(C)c1COC(=O)/C=C/c1ccccc1Cl,i,i,i,i,i,.,.,.,.
O=C1NN(c2ccccc2)C(=O)/C1=C/c1ccc(-c2ccc(C(=O)O)cc2)o1,i,i,i,i,i,.,.,.,.
COc1ccc(-c2cc(-c3ccccc3)nc(-c3ccc4c(c3)NC(=O)CO4)c2)cc1,i,i,i,i,-5.9*,i,i,i,i
